Reference: ChEMBL document CHEMBL3351926, “Altertoxins with potent anti-HIV activity from Alternaria tenuissima QUE1Se, a fungal endophyte of Quercus emoryi” (Bioorg Med Chem, 2014)
Active and inactive are the calls of the source. The calls are words filed in the database; no cut-off is given here.

Assays:
[1] = tested on: Human immunodeficiency virus 1; assay: Antiviral activity against HIV1 infected in human A3.01 cells assessed as inhibition of viral replication at 1.5 ug/ml; assay type: functional
How it was run: (§1)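 A3.01 T lymphocytes were infected with HIV-1 LAV in the presence of compound at a single concentration, 1.5 or 0.5 μg/mL, chosen from the A3.01 cytotoxicity data. Supernatant virus was measured by reverse transcriptase assay, and inhibition was scored on the peak day of virus production. Controls were DMSO at a matching concentration, AZT at 10 and 20 μM, untreated infected cells and mock cells.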

[2] = tested on: Human immunodeficiency virus 1; assay: Antiviral activity against HIV1 infected in human A3.01 cells assessed as inhibition of viral replication; assay type: functional, organism-based
How it was run: (§2)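 A3.01 T cells were infected with HIV-1 LAV in the presence of decreasing compound concentrations, lowered until viral replication reappeared. Virus in culture supernatants was measured by reverse transcriptase assay 9 days post-infection, the peak day for the untreated control. Replication was expressed as % of the untreated (concentration 0) control. Results are the mean and standard deviation of duplicate determinations, and IC50 was read from the dose–response curves.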

[3] = Therapeutic index, ratio of CC50 for human A3.01 cells to IC50 for HIV1 infected in human A3.01 cells; assay type: cell-based; details: A3.01 cells (uninfected for CC50; HIV1-infected for IC50)
How it was run: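 The index was calculated from A3.01 cytotoxicity data together with the IC50 for HIV-1 LAV replication in A3.01 cells. Replication was measured by supernatant reverse transcriptase assay 9 days post-infection on dose–response curves run in duplicate.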

[4] = tested on: Human immunodeficiency virus 1; assay: Antiviral activity against HIV1 infected in human A3.01 cells assessed as complete inhibition of viral replication at 2.20 uM; assay type: functional, organism-based; how it was run: as §2
[5] = tested on: Human immunodeficiency virus 1; assay: Antiviral activity against HIV1 infected in human A3.01 cells assessed as inhibition of viral replication at 0.5 ug/ml; assay type: functional; how it was run: as §1
[6] = tested on: Human immunodeficiency virus 1; assay: Antiviral activity against HIV1 infected in human A3.01 cells assessed as complete inhibition of viral replication at 1.50 uM; assay type: functional, organism-based; how it was run: as §2
[7] = tested on: Human immunodeficiency virus 1; assay: Antiviral activity against HIV1 infected in human A3.01 cells assessed as complete inhibition of viral replication at 20 uM; assay type: functional, organism-based
How it was run: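 Human A3.01 T-lymphocytes infected with HIV-1 LAV strain while exposed to compound. Virus levels in culture supernatants measured by reverse transcriptase assay. Inhibition read on peak day of virus production, 9 days post-infection in the untreated control. Compared against untreated infected cells, DMSO vehicle at matching concentration, and uninfected mock cells.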

In the case of O=C1C=C[C@H]2c3c(ccc(O)c31)-c1ccc(O)c3c1[C@H]2[C@H]1O[C@H]1C3=O, the inhibition at 1.5 µg/mL [1] is reported as 33%.

With O=C1C[C@H](O)[C@@H]2c3c(ccc(O)c31)-c1ccc(O)c3c1[C@@]2(O)CCC3=O [ALTERTOXIN I] the inhibition at 1.5 µg/mL [1] was 97%, the IC50 [2] was 1420 nM and the selectivity ratio [3] was 3. For the same compound, the inhibition [4] was “Active”.

For O=C1C[C@@H](O)[C@H]2c3c(ccc(O)c31)-c1ccc(O)c3c1[C@H]2[C@H]1O[C@H]1C3=O, the inhibition at 1.5 µg/mL [1] was 97%, the IC50 [2] was 90 nM and the selectivity ratio [3] was 50.

In the case of O=C1CC[C@]2(O)c3c(ccc(O)c31)-c1ccc(O)c3c1[C@H]2[C@H]1O[C@H]1C3=O, the IC50 [2] is reported as 210 nM, the selectivity ratio [3] is reported as 6.5 and the inhibition at 0.5 µg/mL [5] is reported as 97%.

In the case of O=C1c2c(O)ccc3c2[C@H](c2ccc(O)c4c2[C@H]3[C@H]2O[C@H]2C4=O)[C@H]2O[C@@H]12, the inhibition [6] is reported as “Active”, the inhibition at 1.5 µg/mL [1] is reported as 97% and the IC50 [2] is reported as 290 nM. The selectivity ratio [3] was 15.

With Cc1cn([C@H]2C[C@H](N=[N+]=[N-])[C@@H](CO)O2)c(=O)[nH]c1=O the inhibition [7] was “Active”.
